Source: ChEMBL document CHEMBL3352593, “Tumor xenograft uptake of a pyrrole-imidazole (Py-Im) polyamide varies as a function of cell line grafted” (J Med Chem, 2014)

Columns and labels:
Tumour [1] = assay: Drug level in tumor of human LNCAP cells xenografted NSG mouse at 20 nmol, ip after 24 hrs by liquid scintillation counting method; format: ADME, organism-based, Neoplasm; details: in vivo
Outline: (§1)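 Male NSG mice obtained at 8 weeks of age. Tumours engrafted subcutaneously with 2.5 M cells (viability ≥95% by trypan blue) in medium or 1:1 Matrigel; naive animals had no graft. Mice received 20 nmol C-14 polyamide per animal intraperitoneally. Tissues harvested 24 h later, solubilized, decolorized, and counted by liquid scintillation. Values are quench-corrected and normalized to organ weight; each tissue was analysed individually.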

Liver [2] = assay: Drug level in liver of human LNCAP cells xenografted NSG mouse at 20 nmol, ip after 24 hrs by liquid scintillation counting method; format: ADME, organism-based; details: in vivo; outline: as §1
Tumour [3] = assay: Drug level in tumor of human A549 cells xenografted NSG mouse at 20 nmol, ip after 24 hrs by liquid scintillation counting method; format: ADME, organism-based, Neoplasm; details: in vivo; outline: as §1
Kidney [4] = assay: Drug level in kidney of human A549 cells xenografted NSG mouse at 20 nmol, ip after 24 hrs by liquid scintillation counting method; format: ADME, organism-based; details: in vivo; outline: as §1
Lung [5] = assay: Drug level in lung of human A549 cells xenografted NSG mouse at 20 nmol, ip after 24 hrs by liquid scintillation counting method; format: ADME, organism-based; details: in vivo; outline: as §1
Tumour [6] = assay: Drug level in tumor of human U251 cells xenografted NSG mouse at 20 nmol, ip after 24 hrs by liquid scintillation counting method; format: ADME, organism-based, Neoplasm, U-251; details: in vivo; outline: as §1
Kidney [7] = assay: Drug level in kidney of naive NSG mouse at 20 nmol, ip after 24 hrs by liquid scintillation counting method; format: ADME, organism-based; details: in vivo; outline: as §1
Kidney [8] = assay: Drug level in kidney of human A549 cells and human LNCAP cells xenografted NSG mouse at 20 nmol, ip after 24 hrs by liquid scintillation counting method; format: ADME, organism-based; details: in vivo; outline: as §1
Lung [9] = assay: Drug level in lung of human LNCAP cells xenografted NSG mouse at 20 nmol, ip after 24 hrs by liquid scintillation counting method; format: ADME, organism-based; details: in vivo; outline: as §1
Lung [10] = assay: Drug level in lung of human U251 cells xenografted NSG mouse at 20 nmol, ip after 24 hrs by liquid scintillation counting method; format: ADME, organism-based, U-251; details: in vivo; outline: as §1
Liver [11] = assay: Drug level in liver of human U251 cells xenografted NSG mouse at 20 nmol, ip after 24 hrs by liquid scintillation counting method; format: ADME, organism-based, U-251; details: in vivo; outline: as §1
Liver [12] = assay: Drug level in liver of human A549 cells xenografted NSG mouse at 20 nmol, ip after 24 hrs by liquid scintillation counting method; format: ADME, organism-based; details: in vivo; outline: as §1
Liver [13] = assay: Drug level in liver of human A549 cells and human LNCAP cells xenografted NSG mouse at 20 nmol, ip after 24 hrs by liquid scintillation counting method; format: ADME, organism-based; details: in vivo; outline: as §1
Tumour [14] = assay: Drug level in tumor of matrigel-negative human A549 cells xenografted NSG mouse at 20 nmol, ip measured 3 to 4 weeks past engraftment by liquid scintillation counting method; format: ADME, organism-based, Neoplasm; details: in vivo; outline: as §1
Tumour [15] = assay: Drug level in tumor of matrigel-positive human A549 cells xenografted NSG mouse at 20 nmol, ip measured 3 to 4 weeks past engraftment by liquid scintillation counting method; format: ADME, organism-based, Neoplasm; details: in vivo; outline: as §1
Tumour [16] = assay: Drug level in tumor of matrigel-negative human A549 cells xenografted NSG mouse at 20 nmol, ip measured 5 weeks past engraftment by liquid scintillation counting method; format: ADME, organism-based, Neoplasm; details: in vivo, 840 h; outline: as §1
Tumour [17] = assay: Drug level in tumor of matrigel-positive human A549 cells xenografted NSG mouse at 20 nmol, ip measured 5 weeks past engraftment by liquid scintillation counting method; format: ADME, organism-based, Neoplasm; details: in vivo, 840 h; outline: as §1
Kidney [18] = assay: Drug level in balb/c mouse kidney at 15 nmol, ip after 24 hrs by liquid scintillation counting method; format: ADME, organism-based; details: in vivo
Outline: (§2)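 Male balb/c mice given C-14-labelled polyamide (quantitated by scintillation counting before dosing) as a single 15 nmol intraperitoneal dose per animal. Organs collected 24 h later and solubilized at +65 °C for at least 12 h, then decolorized with H2O2. C-14 counted by liquid scintillation, quench-corrected and normalized to organ weight. N = 5, mean with standard deviation.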

Liver [19] = assay: Drug level in balb/c mouse liver at 15 nmol, ip after 24 hrs by liquid scintillation counting method; format: ADME, organism-based; details: in vivo; outline: as §2
Bone marrow = assay: Drug level in balb/c mouse bone marrow at 15 nmol, ip after 24 hrs by liquid scintillation counting method; format: ADME, organism-based; details: in vivo; outline: as §2
Spleen = assay: Drug level in balb/c mouse spleen at 15 nmol, ip after 24 hrs by liquid scintillation counting method; format: ADME, organism-based; details: in vivo; outline: as §2
Pancreas = assay: Drug level in balb/c mouse pancreas at 15 nmol, ip after 24 hrs by liquid scintillation counting method; format: ADME, organism-based; details: in vivo; outline: as §2
Brain = assay: Drug level in balb/c mouse brain at 15 nmol, ip after 24 hrs by liquid scintillation counting method; format: ADME, organism-based; details: in vivo; outline: as §2
Liver [20] = assay: Drug level in liver of matrigel-negative human A549 cells xenografted NSG mouse at 20 nmol, ip measured 5 weeks past engraftment by liquid scintillation counting method; format: ADME, organism-based; details: in vivo, 840 h, in the assay text read “matrigel-positive” for “matrigel-negative”; outline: as §1
Liver [21] = assay: Drug level in liver of matrigel-positive human A549 cells xenografted NSG mouse at 20 nmol, ip measured 5 weeks past engraftment by liquid scintillation counting method; format: ADME, organism-based; details: in vivo, 840 h, in the assay text read “matrigel-negative” for “matrigel-positive”; outline: as §1

CC(=O)N[C@H](CCNC(=O)c1cc(NC(=O)c2cc(NC(=O)c3cc(NC(=O)c4nccn4C)cn3C)cn2C)cn1C)C(=O)Nc1cnc(C(=O)Nc2cc(C(=O)Nc3cc(C(=O)Nc4cc(C(=O)NCCCN(C)CCCN[14C](=O)c5cccc([14C](=O)O)c5)n(C)c4)n(C)c3)n(C)c2)n1C
Drug uptake (Tumour [1]): 1.5 mg/kg | Drug uptake (Liver [2]): 1.04 mg/kg | Drug uptake (Tumour [3]): 0.23 mg/kg | Drug uptake (Kidney [4]): 0.27 mg/kg | Drug uptake (Lung [5]): 0.15 mg/kg | Drug uptake (Tumour [6]): 0.65 mg/kg | Drug uptake (Kidney [7]): 0.23 mg/kg | Drug uptake (Kidney [8]): 0.27 mg/kg | Drug uptake (Lung [9]): 0.12 mg/kg | Drug uptake (Lung [10]): 0.12 mg/kg | Drug uptake (Liver [11]): 0.57 mg/kg | Drug uptake (Liver [12]): 0.57 mg/kg | Drug uptake (Liver [13]): 1.04 mg/kg | Drug uptake (Tumour [14]): 0.23 mg/kg | Drug uptake (Tumour [15]): 0.23 mg/kg | Drug uptake (Tumour [16]): 0.25 mg/kg | Drug uptake (Tumour [17]): 0.59 mg/kg | Drug uptake (Kidney [18]): 0.22 mg/kg | Drug uptake (Liver [19]): 0.49 mg/kg | Drug uptake (Bone marrow): 0.24 mg/kg | Drug uptake (Spleen): 0.32 mg/kg | Drug uptake (Pancreas): 0.15 mg/kg | Drug uptake (Brain): Not Active | Drug uptake (Liver [20]): 0.65 mg/kg | Drug uptake (Liver [21]): 0.55 mg/kg
